Test results taken from ChEMBL document CHEMBL3352765, “Synthesis and evaluation of the cytotoxic activity of 1,2-furanonaphthoquinones tethered to 1,2,3-1H-triazoles in myeloid and lymphoid leukemia cell lines” (Eur J Med Chem, 2014).
pIC50: −log10 of the molar value. Structures can show the parent of a compound that is named as a salt.

How the values were obtained:
[1] = tested on: K562; assay: Cytotoxicity against human K562 cells after 48 hrs by Alamar blue assay; format: functional, cell-based; conditions: K562, 48 h
How it was run: (§1)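 Cells were seeded and exposed to compounds for 48 h in total: K562 at 2.5 × 10⁴/well, KG1 at 5.0 × 10⁴/well. AlamarBlue was added 4 h (K562) or 6 h (KG1) before the end. Fluorescence was read at ex 560/em 590 nm. Triplicate wells at six or seven concentrations. Vehicle controls contained up to 1% DMSO and defined 100% survival. Readout was IC50.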

[2] = tested on: PBMC; assay: Cytotoxicity against normal human PBMC assessed as reduction in cell viability at 10 times anti-leukemic IC50 after 48 hrs by Alamar blue assay; format: cell-based
How it was run: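 Gradient-isolated donor PBMCs (three donors), 5 × 10⁴/well in RPMI 1640 with 10% inactivated FBS. […] Viability was measured by AlamarBlue with 24 h dye incubation and fluorescence at ex 560/em 590 nm.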

[3] = Induction of hemolysis in lamb blood erythrocytes at 1000 uM incubated for 10 mins by microplate reader method; format: cell-based, Ovis aries, Erythrocyte; conditions: sheep, read-out: Activity
How it was run: (§2)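 Fresh lamb erythrocytes were collected by centrifugation at 1500 rpm for 15 min and washed three times in PBS with 10 mM glucose, pH 7.4. They were used at 4 × 10⁸/well in triplicate, with compounds at a final 1000 µM and retests at 200 µM. After centrifugation at 13,000 rpm for 15 min, supernatant absorbance was read at 540 nm. Results are given as % of complete hemolysis from water osmotic shock.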

[4] = tested on: CCRF-CEM; assay: Cytotoxicity against human CCRF-CEM cells after 48 hrs by Alamar blue assay; format: functional, cell-based
How it was run: (§3)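 Cells seeded at 2.5 × 10⁴/well and exposed to compounds for 48 h in total. AlamarBlue was added before the end of the 48 h (CCRF-CEM 2 h, MOLT-4 6 h). Resorufin fluorescence was read at ex 560/em 590 nm. Triplicate wells at six or seven concentrations. Controls were cells with medium and up to 1% DMSO. IC50 is the concentration killing 50% of cells.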

[5] = Cytotoxicity against human KG1 cells after 48 hrs by Alamar blue assay; format: functional, cell-based; conditions: KG-1, 48 h; how it was run: as §1
[6] = tested on: MOLT-4; assay: Cytotoxicity against human MOLT4 cells after 48 hrs by Alamar blue assay; format: functional, cell-based; conditions: MOLT-4, 48 h; how it was run: as §3
[7] = Induction of hemolysis in lamb blood erythrocytes at 200 uM incubated for 10 mins by microplate reader method; format: cell-based, Ovis aries; conditions: sheep, erythrocyte; how it was run: as §2
[8] = tested on: PBMC; assay: Cytotoxicity against normal human PBMC assessed as reduction in cell viability after 48 hrs by Alamar blue assay; format: functional, cell-based
How it was run: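 PBMCs were isolated from healthy-donor buffy coats by density gradient centrifugation and seeded at 5.0 × 10⁴/well in RPMI 1640 with 10% inactivated FBS. Exposure was 48 h, with AlamarBlue added for the final 24 h. Fluorescence was read at ex 560/em 590 nm. Triplicate wells at six or seven concentrations. IC50 was derived against vehicle controls.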

[9] = tested on: PBMC; assay: Cytotoxicity against normal human PBMC assessed as reduction in cell viability at 10 uM after 48 hrs by Alamar blue assay; format: functional
[10] = Cytotoxicity against human lymphocytes; format: cell-based; conditions: Lymphocyte
[11] = tested on: V79; assay: Cytotoxicity against Chinese hamster V79 cells; format: cell-based; conditions: Cricetulus griseus

SMILES | pIC50 [1] | Activity [2] | hemolysis at 10 min, 1000 µM [3] | pIC50 [4] | pIC50 [5] | pIC50 [6] | Activity [7] | pIC50 [8] | Activity [9] | pIC50 [10] | pIC50 [11]
COc1ccc(-c2cn(C3C4=C(OC3(C)C)c3ccccc3C(=O)C4=O)nn2)cc1 (stereo unspecified) | 5.04 | > 80% | < 5% | 4.93 | 4.12 | 4.46 | – | – | – | – | –
CC1(C)OC2=C(C(=O)C(=O)c3ccccc32)C1n1cc(C2=CCCCC2)nn1 (stereo unspecified) | 5.95 | > 80% | < 5% | 4.90 | 5.08 | 6.55 | – | – | – | – | –
CC1(C)OC2=C(C(=O)C(=O)c3ccccc32)C1n1cc(C2CCCCC2)nn1 (stereo unspecified) | 5.42 | Non-toxic | < 5% | 5.71 | 5.12 | 5.67 | – | – | – | – | –
CCCCCc1ccc(-c2cn(C3C4=C(OC3(C)C)c3ccccc3C(=O)C4=O)nn2)cc1 (stereo unspecified) | 5.10 | > 80% | > 5% | 4.86 | 5.41 | 5.58 | Non-toxic | – | – | – | –
CCCc1cn(C2C3=C(OC2(C)C)c2ccccc2C(=O)C3=O)nn1 (stereo unspecified) | 4.22 | > 80% | < 5% | 5.50 | 5.81 | 5.83 | – | – | – | – | –
CCCCc1cn(C2C3=C(OC2(C)C)c2ccccc2C(=O)C3=O)nn1 (stereo unspecified) | 5.42 | > 80% | < 5% | 5.43 | 5.42 | 5.72 | – | – | – | – | –
CCCCCc1cn(C2C3=C(OC2(C)C)c2ccccc2C(=O)C3=O)nn1 (stereo unspecified) | 5.57 | > 80% | < 5% | 4.56 | 4.52 | 5.64 | – | – | – | – | –
CCCCCCc1cn(C2C3=C(OC2(C)C)c2ccccc2C(=O)C3=O)nn1 (stereo unspecified) | – | > 80% | < 5% | 5.14 | 5.25 | 5.66 | – | – | – | – | –
CCC(C)(O)c1cn(C2C3=C(OC2(C)C)c2ccccc2C(=O)C3=O)nn1 (stereo unspecified) | 5.86 | Non-toxic | < 5% | 5.45 | 5.25 | 5.70 | – | – | – | – | –
CC(C)CC(C)(O)c1cn(C2C3=C(OC2(C)C)c2ccccc2C(=O)C3=O)nn1 (stereo unspecified) | 5.72 | > 80% | < 5% | 5.75 | 5.88 | 5.83 | – | – | – | – | –
CC(=O)OCc1cn(C2C3=C(OC2(C)C)c2ccccc2C(=O)C3=O)nn1 (stereo unspecified) | 5.08 | > 80% | < 5% | 6.51 | 5.02 | 6.80 | – | – | – | – | –
CC1(C)OC2=C(C(=O)C(=O)c3ccccc32)C1n1cc(CCl)nn1 (stereo unspecified) | 5.86 | Non-toxic | > 5% | 6.17 | 6.01 | 6.32 | Non-toxic | – | – | – | –
CC1(C)OC2=C(C(=O)C(=O)c3ccccc32)C1n1cc(CCCCl)nn1 (stereo unspecified) | 5.68 | > 80% | < 5% | 6.47 | 6.03 | 7.30 | – | < 5.00 | – | – | –
CC1(C)OC2=C(C(=O)C(=O)c3ccccc32)C1n1cc(C2(O)CCCCC2)nn1 (stereo unspecified) | 5.82 | > 80% | < 5% | 5.55 | 5.31 | 5.59 | – | – | – | – | –
CC1(C)OC2=C(C(=O)C(=O)c3ccccc32)C1n1cc(-c2ccccc2)nn1 (stereo unspecified) | 4.84 | Non-toxic | < 5% | 5.71 | 4.89 | 6.12 | – | – | 30% | – | –
CC(C)(O)c1cn(C2C3=C(OC2(C)C)c2ccccc2C(=O)C3=O)nn1 (stereo unspecified) | 5.61 | > 80% | < 5% | 5.76 | 5.70 | 5.67 | – | – | – | – | –
CC1(C)OC2=C(C(=O)C(=O)c3ccccc32)C1n1cc(COC2CCCCO2)nn1 (stereo unspecified) | 5.74 | > 80% | < 5% | 5.50 | 5.25 | 5.69 | – | – | – | – | –
CC1(C)OC2=C(C(=O)C(=O)c3ccccc32)C1N=[N+]=[N-] (stereo unspecified) | 5.80 | > 80% | – | 5.50 | 5.22 | 5.44 | – | – | – | – | –
CC1(C)OC2=C(C(=O)C(=O)c3ccccc32)C1n1cc(CO)nn1 (stereo unspecified) | 5.80 | > 80% | < 5% | 5.82 | 5.27 | 5.87 | – | – | – | – | –
COc1cccc2c1C(=O)c1c(O)c3c(c(O)c1C2=O)C[C@@](O)(C(=O)CO)C[C@@H]3O[C@H]1C[C@H](N)[C@H](O)[C@H](C)O1 [DOXORUBICIN HYDROCHLORIDE] | – | > 80% | – | 6.82 | – | 7.15 | – | – | – | – | –
CC1(C)CC2=C(O1)c1ccccc1C(=O)C2=O [NOR-BETA-LAPACHONE] | 5.64 | > 80% | – | 4.82 | 4.76 | 4.87 | – | – | – | < 4.66 | 4.89
